Laboratory results from article PMC6118327 (Biochimica et biophysica acta. Biomembranes, 2017).
Where a chain is given by its changes, count along the chain named. Where “and” joins values, the source holds several entries; their conditions need not be identical. Equal values may be shown once.

Tests used:
Format in all cases: biochemical
mUCP3 = target: T1, mUCP3 (Mus musculus, UniProt P56501); conditions: 15 mol% AA
T1 sequence (P56501 1-308): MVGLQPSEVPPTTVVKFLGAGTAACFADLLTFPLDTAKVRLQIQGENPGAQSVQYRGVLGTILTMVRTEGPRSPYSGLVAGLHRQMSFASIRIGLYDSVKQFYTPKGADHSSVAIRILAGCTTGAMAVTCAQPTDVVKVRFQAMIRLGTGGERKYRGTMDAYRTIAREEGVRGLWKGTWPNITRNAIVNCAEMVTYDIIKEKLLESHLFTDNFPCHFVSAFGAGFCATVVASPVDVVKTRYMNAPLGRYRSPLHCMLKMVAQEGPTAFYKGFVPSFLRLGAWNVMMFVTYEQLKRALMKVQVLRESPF
How it was run: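 Recombinant mouse protein reconstituted into DOPC/DOPE/CL (45:45:10) liposomes. Bilayers formed at 1.5 mg/ml lipid, 6 μg protein/mg lipid, AA 10 or 15 mol%. Run in 50 mM Na₂SO₄/10 mM MES/10 mM Tris/0.6 mM EGTA, pH 7.35, 32°C. I/V recorded −50 to +50 mV, including with 2 mM ATP. G from linear fit at 0 mV gives relative conductance. IC50 and maximum inhibition come from a four-parameter logistic fit. AA-dependence tested at 1 mM ATP, 2 mM ADP, 5 mM AMP. Mean ± SD, ≥3 experiments.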

mUCP3R84Q = target: T2, mUCP3R84Q (Mus musculus, UniProt P56501, R84Q); assay: Relative conductance of UCP3 mutant in planar bilayer membranes; conditions: 3 mM ammonium-phosphate-dibasic; 15 mol% AA
T2 sequence (P56501 1-308 R84Q): T1 sequence (P56501 1-308) with R84Q
How it was run: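 Arginine point mutants made by site-directed mutagenesis, expressed in E. coli Rosetta and reconstituted like wild type. Planar DOPC/DOPE/CL (45:45:10) bilayers carried 15 mol% AA; buffer pH 7.35, 32°C. Relative conductance compared with wild type after nucleotide addition: UCP1 mutants 5 mM ATP, ADP or AMP; UCP3 mutant 2 mM ATP, 4 mM ADP or 8 mM AMP. Mean ± SD, ≥3 experiments.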

mUCP3 R278L = target: T3, mUCP3 R278L (Mus musculus, UniProt P56501, R278L); assay: Relative conductance of UCP3 mutant in planar bilayer membranes; conditions: 3 mM ammonium-phosphate-dibasic; 15 mol% AA
T3 sequence (P56501 1-308 R278L): T1 sequence (P56501 1-308) with R278L

mUCP1 = target: T4, mUCP1 (Mus musculus, UniProt P12242); conditions: 15 mol% AA, curve fitting
T4 sequence (P12242 1-307): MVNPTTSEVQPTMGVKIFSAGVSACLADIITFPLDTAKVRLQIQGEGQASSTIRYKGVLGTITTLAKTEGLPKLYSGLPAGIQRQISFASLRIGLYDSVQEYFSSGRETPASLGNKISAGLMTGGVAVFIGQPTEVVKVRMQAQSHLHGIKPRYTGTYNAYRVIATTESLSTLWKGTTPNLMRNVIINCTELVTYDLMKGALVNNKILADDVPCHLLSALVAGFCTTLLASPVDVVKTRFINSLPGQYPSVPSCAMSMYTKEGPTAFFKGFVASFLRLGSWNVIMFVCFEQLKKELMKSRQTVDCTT
How it was run: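 Inclusion-body mouse protein reconstituted into DOPC/DOPE/CL (45:45:10) proteoliposomes. Planar bilayers made at 1.5 mg/ml lipid, AA 10 or 15 mol% in the lipid solution, sulfate/MES/Tris/EGTA buffer pH 7.35, 32°C. I/V swept −50 to +50 mV; G at zero voltage from linear fit, normalised to AA-only and UCP+AA membranes. Titrations of nucleotides or phosphate fitted by four-parameter logistic for IC50 and maximum inhibition. AA comparison used 1 mM ATP, 2 mM ADP, 2 mM AMP. Mean ± SD, ≥3 experiments.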

mUCP3 R184T = target: T5, mUCP3 R184T (Mus musculus, UniProt P56501, R184T); assay: Relative conductance of UCP3 mutant in planar bilayer membranes; conditions: 3 mM ammonium-phosphate-dibasic; 15 mol% AA
T5 sequence (P56501 1-308 R184T): T1 sequence (P56501 1-308) with R184T

O=P(O)(O)O [Pi, inorganic phosphate]
maximum inhibition of mUCP3 by Pi (mUCP3; curve fitting): ~ 60%
extent of inhibition at high inhibitor concentration (mUCP3; DOPC/DOPE/CL membranes, pH 7.35, 32°C): only partial inhibition
IC50 (mUCP3; read-out: IC50 of Pi inhibition, curve fitting): ~1000 µM and 1000 µM
effect of mutation on inhibition by phosphate (mUCP3R84Q): none of the arginine mutations had any effect
effect of mutation on inhibition by phosphate (mUCP3 R278L): none of the arginine mutations had any effect
IC50 of mUCP1 inhibition by Pi compared with mUCP3 (mUCP1): similar
maximum inhibition of mUCP1 by Pi compared with mUCP3 (mUCP1): similar
effect of mutation on inhibition by phosphate (mUCP3 R184T): none of the arginine mutations had any effect
